According to ChEMBL document CHEMBL4007505 (J Med Chem, 2017):
Activity calls are given as the source filed them.

Legend:
[1] = molecular target: T1, Sodium-dependent noradrenaline transporter (Homo sapiens, UniProt P23975); assay: Inhibition of recombinant human NET expressed in HEK293 […] assessed as reduction in [3H]-norepinephrine uptake incubated for 22 mins by micro beta scintillation counting analysis
[2] = molecular target: T1, Sodium-dependent noradrenaline transporter; assay: Enhancing of [125I]RTI-55 binding to recombinant human NET expressed in HEK293 cell membranes preincubated for 10 mins followed by radioligand addition measured after 90 mins by micro beta scintillation counting analysis
[3] = molecular target: Sodium-dependent serotonin transporter (Homo sapiens, UniProt P31645); assay: Enhancing of [125I]RTI-55 binding to recombinant human SERT expressed in HEK293 cell membranes preincubated for 10 mins followed by radioligand addition measured after 90 mins by micro beta scintillation counting analysis; conditions: hek293
[4] = molecular target: T1, Sodium-dependent noradrenaline transporter; assay: Inhibition of [125I]RTI-55 binding to recombinant human NET expressed in HEK293 cell membranes preincubated for 10 mins followed by radioligand addition measured after 90 mins by micro beta scintillation counting analysis
[5] = molecular target: T2, Sodium-dependent dopamine transporter (Homo sapiens, UniProt Q01959); assay: Enhancing of [3H]mazindol binding to recombinant human DAT expressed in HEK293 cell membranes preincubated for 10 mins followed by radioligand addition measured after 90 mins by micro beta scintillation counting analysis; conditions: hek293
Method in brief: (§1)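 Membranes of HEK-293 cells stably expressing hDAT, hNET or hSERT. […] Compound preincubated 10 min at room temperature, then [125I]23 (40-80 pM final) or [3H]26 (1-3 nM for DAT and NET, 10-13 nM for SERT) added. Incubated 90 min at room temperature in the dark, then filtered. EC50 or Ki; mean ± SEM.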

[6] = molecular target: T2, Sodium-dependent dopamine transporter; assay: Enhancing of [125I]RTI-55 binding to recombinant human DAT expressed in HEK293 cell membranes preincubated for 10 mins followed by radioligand addition measured after 90 mins by micro beta scintillation counting analysis; method in brief: as §1
[7] = molecular target: T1, Sodium-dependent noradrenaline transporter; assay: Enhancing of [3H]mazindol binding to recombinant human NET expressed in HEK293 cell membranes preincubated for 10 mins followed by radioligand addition measured after 90 mins by micro beta scintillation counting analysis
[8] = molecular target: T1, Sodium-dependent noradrenaline transporter; assay: Inhibition of [3H]mazindol binding to recombinant human NET expressed in HEK293 cell membranes preincubated for 10 mins followed by radioligand addition measured after 90 mins by micro beta scintillation counting analysis
[9] = molecular target: T3, Sodium-dependent dopamine transporter (Mus musculus, UniProt Q61327); assay: Inhibition of mouse DAT expressed in HEK293 cells assessed as reduction in [3H]-DA uptake; assay type: cell-based
[10] = molecular target: T3, Sodium-dependent dopamine transporter; assay: Inhibition of [125I]RTI-55 binding to mouse DAT expressed in HEK293 cells preincubated for 10 mins followed by radioligand addition measured after 90 mins by micro beta scintillation counting analysis; assay type: cell-based
[11] = molecular target: T4, Alpha-1A adrenergic receptor (Homo sapiens, UniProt P35348); assay: Displacement of [3H]Prazosin from human adrenergic alpha1A receptor
T4 sequence (P35348 whole entry): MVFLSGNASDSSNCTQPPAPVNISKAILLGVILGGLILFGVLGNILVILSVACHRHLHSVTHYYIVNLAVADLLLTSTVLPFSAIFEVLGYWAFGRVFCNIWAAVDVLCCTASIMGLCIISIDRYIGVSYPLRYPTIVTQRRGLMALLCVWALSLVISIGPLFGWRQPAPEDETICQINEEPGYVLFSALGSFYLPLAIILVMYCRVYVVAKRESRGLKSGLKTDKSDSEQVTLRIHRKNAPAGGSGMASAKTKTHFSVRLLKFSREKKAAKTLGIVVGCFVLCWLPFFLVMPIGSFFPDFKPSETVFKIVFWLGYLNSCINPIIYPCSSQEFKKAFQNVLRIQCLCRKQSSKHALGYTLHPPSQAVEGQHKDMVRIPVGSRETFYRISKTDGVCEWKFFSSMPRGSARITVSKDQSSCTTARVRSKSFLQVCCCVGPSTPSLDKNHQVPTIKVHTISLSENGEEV

[12] = molecular target: T5, Alpha-2C adrenergic receptor (Homo sapiens, UniProt P18825); assay: Displacement of [3H]Rauwolscine from human adrenergic alpha2C receptor
T5 sequence (P18825 whole entry): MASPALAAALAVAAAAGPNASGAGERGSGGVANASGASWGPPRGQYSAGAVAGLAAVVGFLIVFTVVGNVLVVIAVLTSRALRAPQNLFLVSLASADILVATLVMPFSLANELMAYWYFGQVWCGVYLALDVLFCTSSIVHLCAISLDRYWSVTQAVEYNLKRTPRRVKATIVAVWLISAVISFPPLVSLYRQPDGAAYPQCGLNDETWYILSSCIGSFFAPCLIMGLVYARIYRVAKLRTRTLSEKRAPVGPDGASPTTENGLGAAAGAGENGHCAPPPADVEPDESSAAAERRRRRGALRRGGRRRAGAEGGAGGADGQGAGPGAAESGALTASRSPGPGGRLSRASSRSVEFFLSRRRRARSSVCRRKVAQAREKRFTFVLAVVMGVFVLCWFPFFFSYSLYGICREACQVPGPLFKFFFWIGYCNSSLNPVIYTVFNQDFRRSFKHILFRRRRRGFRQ

[13] = molecular target: T2, Sodium-dependent dopamine transporter; assay: Inhibition of [3H]WIN35,428 binding to recombinant human DAT expressed in HEK293 cell membranes at 10 uM pre-incubated for 10 mins before radioligand addition and measured 90 mins after radioligand addition by micro beta scintillation counting analysis relative to control
[14] = molecular target: T6, Alpha-1B adrenergic receptor (Homo sapiens, UniProt P35368); assay: Displacement of [3H]Prazosin from human adrenergic alpha1B receptor
T6 sequence (P35368 whole entry): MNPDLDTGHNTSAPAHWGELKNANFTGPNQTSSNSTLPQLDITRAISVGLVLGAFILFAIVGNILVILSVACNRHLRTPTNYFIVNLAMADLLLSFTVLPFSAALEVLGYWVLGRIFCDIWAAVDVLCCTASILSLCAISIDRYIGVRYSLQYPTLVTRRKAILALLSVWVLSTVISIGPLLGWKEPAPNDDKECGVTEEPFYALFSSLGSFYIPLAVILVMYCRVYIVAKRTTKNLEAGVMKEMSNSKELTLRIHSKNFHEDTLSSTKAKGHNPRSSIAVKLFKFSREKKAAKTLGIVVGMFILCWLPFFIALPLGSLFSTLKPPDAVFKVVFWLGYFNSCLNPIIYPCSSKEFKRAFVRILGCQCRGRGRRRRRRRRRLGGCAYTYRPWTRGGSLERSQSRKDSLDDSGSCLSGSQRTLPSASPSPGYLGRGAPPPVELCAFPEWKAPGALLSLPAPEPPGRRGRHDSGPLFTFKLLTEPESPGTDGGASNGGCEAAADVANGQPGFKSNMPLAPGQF

Mus musculus = assay: Antiallodynic activity in mouse chronic constriction injury model of neuropathic pain assessed as time duration of action for increasing in paw withdrawal threshold at 3 umol/kg, po administered on day 7 post injury; assay type: functional
[15] = molecular target: T7, Alpha-1D adrenergic receptor (Homo sapiens, UniProt P25100); assay: Displacement of [3H]Prazosin from human adrenergic alpha1D receptor
T7 sequence (P25100 whole entry): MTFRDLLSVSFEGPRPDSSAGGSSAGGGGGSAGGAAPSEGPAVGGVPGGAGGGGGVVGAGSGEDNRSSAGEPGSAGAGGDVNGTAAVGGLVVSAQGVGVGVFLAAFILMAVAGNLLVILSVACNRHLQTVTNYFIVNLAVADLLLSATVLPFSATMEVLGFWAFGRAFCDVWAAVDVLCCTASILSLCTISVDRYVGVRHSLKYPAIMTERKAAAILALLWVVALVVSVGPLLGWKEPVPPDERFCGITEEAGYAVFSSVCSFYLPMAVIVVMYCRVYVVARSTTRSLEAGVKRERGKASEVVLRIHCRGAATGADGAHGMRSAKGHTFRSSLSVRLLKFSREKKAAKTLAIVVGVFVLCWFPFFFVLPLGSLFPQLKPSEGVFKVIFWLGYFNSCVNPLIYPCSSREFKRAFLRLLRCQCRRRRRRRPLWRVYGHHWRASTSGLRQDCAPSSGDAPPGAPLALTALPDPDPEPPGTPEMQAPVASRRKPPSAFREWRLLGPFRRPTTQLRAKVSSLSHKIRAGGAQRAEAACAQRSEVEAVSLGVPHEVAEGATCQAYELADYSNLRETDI

[16] = molecular target: Alpha-2A adrenergic receptor (Homo sapiens, UniProt P08913); assay: Displacement of [3H]Rauwolscine from human adrenergic alpha2A receptor
[17] = molecular target: T2, Sodium-dependent dopamine transporter; assay: Enhancing of [3H]WIN35,428 binding to recombinant human DAT expressed in HEK293 cell membranes at 10 uM pre-incubated for 10 mins before radioligand addition and measured 90 mins after radioligand addition by micro beta scintillation counting analysis relative to control
[18] = molecular target: T2, Sodium-dependent dopamine transporter; assay: Enhancing of [3H]WIN35,428 binding to recombinant human DAT expressed in HEK293 cell membranes pre-incubated for 10 mins before radioligand addition and measured 90 mins after radioligand addition by micro beta scintillation counting analysis relative to control
[19] = molecular target: T2, Sodium-dependent dopamine transporter; assay: Inhibition of recombinant human DAT expressed in HEK293 cell […] as reduction in [3H]-DA uptake incubated for 22 mins by micro beta scintillation counting analysis
[20] = molecular target: Beta-3 adrenergic receptor (Homo sapiens, UniProt P13945); assay: Displacement of [3H]CGP12177 from human adrenergic beta3 receptor
Chain of Beta-3 adrenergic receptor (P13945 whole entry): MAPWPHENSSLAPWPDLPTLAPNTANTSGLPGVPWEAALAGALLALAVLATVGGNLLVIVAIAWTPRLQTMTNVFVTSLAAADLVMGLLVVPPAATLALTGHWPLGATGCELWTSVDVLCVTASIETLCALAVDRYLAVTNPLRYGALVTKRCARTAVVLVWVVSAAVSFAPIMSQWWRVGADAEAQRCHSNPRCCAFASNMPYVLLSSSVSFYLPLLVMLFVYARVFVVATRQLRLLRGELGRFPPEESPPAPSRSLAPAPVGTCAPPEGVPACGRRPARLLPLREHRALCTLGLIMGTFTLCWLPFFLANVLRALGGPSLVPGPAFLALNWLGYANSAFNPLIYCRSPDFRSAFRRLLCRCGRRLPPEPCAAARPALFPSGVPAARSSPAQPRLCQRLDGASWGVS

T2 sequence (Q01959 whole entry): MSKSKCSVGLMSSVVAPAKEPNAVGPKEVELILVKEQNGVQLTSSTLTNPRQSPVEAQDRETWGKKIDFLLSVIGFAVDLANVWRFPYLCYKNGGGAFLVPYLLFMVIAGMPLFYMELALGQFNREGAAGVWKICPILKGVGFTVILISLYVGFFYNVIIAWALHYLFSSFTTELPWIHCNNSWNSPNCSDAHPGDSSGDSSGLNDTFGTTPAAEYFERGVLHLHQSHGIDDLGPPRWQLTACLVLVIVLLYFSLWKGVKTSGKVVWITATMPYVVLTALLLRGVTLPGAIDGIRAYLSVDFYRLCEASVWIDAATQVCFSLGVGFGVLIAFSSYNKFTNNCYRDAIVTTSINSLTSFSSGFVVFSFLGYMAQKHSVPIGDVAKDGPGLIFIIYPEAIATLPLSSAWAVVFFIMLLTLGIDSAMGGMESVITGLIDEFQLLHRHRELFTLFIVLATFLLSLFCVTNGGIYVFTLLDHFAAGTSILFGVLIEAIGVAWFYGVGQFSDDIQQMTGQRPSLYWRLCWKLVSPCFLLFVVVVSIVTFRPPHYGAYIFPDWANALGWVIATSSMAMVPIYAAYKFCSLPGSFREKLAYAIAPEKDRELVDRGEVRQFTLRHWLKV
T1 sequence (P23975 whole entry): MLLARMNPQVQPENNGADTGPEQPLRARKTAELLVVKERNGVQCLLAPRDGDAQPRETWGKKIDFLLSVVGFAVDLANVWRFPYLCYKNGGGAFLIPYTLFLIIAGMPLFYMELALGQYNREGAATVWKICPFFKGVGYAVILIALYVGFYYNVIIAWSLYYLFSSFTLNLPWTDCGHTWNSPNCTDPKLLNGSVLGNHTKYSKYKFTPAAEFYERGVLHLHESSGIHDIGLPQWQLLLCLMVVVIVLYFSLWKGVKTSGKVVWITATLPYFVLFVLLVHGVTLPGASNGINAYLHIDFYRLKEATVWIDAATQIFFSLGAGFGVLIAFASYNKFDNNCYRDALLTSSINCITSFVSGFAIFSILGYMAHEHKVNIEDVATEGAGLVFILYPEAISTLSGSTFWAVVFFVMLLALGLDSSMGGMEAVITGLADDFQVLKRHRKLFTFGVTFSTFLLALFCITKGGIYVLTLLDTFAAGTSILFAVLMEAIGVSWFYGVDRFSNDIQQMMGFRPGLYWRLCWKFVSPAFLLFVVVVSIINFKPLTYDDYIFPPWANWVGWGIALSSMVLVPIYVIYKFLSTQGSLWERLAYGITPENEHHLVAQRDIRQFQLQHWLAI
Chain of Sodium-dependent serotonin transporter (P31645 whole entry): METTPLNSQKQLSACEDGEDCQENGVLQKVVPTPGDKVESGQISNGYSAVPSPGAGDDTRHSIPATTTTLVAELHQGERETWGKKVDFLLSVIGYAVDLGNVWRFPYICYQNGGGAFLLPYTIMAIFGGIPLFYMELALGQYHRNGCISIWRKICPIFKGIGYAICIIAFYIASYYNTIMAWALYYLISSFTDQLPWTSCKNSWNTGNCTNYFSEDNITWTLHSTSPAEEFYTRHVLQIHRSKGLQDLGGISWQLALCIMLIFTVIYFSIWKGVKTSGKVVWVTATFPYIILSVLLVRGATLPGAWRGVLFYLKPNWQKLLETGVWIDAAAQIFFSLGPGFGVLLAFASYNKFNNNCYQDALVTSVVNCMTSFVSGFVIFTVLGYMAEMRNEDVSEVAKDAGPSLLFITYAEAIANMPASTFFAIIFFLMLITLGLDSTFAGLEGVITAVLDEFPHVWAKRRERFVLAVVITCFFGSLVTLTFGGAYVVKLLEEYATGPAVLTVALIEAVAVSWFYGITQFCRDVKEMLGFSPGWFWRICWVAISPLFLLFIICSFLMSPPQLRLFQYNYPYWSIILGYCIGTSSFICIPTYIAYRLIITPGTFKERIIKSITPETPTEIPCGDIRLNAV
T3 sequence (Q61327 whole entry): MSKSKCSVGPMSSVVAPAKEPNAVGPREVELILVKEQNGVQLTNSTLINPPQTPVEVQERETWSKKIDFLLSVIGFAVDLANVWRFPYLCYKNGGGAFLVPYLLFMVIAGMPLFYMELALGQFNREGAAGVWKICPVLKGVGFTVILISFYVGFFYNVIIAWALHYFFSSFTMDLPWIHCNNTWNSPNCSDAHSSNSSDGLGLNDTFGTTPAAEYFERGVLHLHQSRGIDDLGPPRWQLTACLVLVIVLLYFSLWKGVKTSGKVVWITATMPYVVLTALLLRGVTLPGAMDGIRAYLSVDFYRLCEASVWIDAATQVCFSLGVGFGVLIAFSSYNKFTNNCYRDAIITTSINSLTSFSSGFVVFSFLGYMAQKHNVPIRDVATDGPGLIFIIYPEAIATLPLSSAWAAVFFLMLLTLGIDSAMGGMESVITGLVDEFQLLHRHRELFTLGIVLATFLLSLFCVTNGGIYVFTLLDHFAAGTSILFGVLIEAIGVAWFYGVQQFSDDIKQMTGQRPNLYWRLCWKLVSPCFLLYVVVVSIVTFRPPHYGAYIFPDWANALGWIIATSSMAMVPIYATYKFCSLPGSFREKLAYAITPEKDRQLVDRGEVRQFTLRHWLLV
Chain of Alpha-2A adrenergic receptor (P08913 whole entry): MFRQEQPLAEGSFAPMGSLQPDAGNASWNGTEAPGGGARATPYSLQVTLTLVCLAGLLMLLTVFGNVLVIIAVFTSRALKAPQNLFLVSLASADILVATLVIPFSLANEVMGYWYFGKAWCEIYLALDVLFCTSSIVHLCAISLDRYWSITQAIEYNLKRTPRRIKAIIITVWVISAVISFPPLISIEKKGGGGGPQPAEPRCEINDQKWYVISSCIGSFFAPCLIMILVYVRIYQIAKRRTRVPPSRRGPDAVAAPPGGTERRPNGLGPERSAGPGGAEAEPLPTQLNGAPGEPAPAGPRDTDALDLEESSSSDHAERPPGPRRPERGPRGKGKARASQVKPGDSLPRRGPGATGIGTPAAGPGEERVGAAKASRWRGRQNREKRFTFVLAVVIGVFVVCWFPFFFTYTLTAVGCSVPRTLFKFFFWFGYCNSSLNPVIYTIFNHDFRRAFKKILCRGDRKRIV

## OC1(c2ccc(Cl)cc2)c2ccccc2C2=NCCN21 (racemic) [MAZINDOL]
[1]
  IC50: 0.00092 µM
[2]; hek293
  EC50: Not Active
[3]
  EC50: Not Active
[4]
  Ki: 0.0113 µM
[5]
  EC50: Not Active
[6]; hek293
  EC50: Not Active
[7]
  EC50: Not Active
[8]
  Ki: 0.0135 µM

## COC(=O)[C@H]1[C@@H](OC(=O)c2ccccc2)C[C@@H]2CC[C@H]1N2C [COCAINE]
[3]
  EC50: Not Active
[9]
  IC50: 0.2 µM
[5]
  EC50: Not Active
[6]; hek293
  EC50: Not Active
[10]
  Ki: 0.85 µM

## CNC(=O)[C@H]1O[C@@H](n2cnc3c(NC)nc(C#Cc4ccc(Cl)s4)nc32)[C@H](O)[C@@H]1O
[11]
  Ki: > 10 µM
[12]
  Ki: > 10 µM
[13]
  inhibition: inactive
[14]
  Ki: > 10 µM
Mus musculus
  Time: >6 h
[15]
  Ki: > 10 µM
[16]
  Ki: 5 to 10 µM
[17]
  Activity: 321%

## CCCNc1nc(C#Cc2ccc(Cl)s2)nc2c1ncn2[C@H]1[C@H](O)[C@H](O)[C@]2(C(=O)NC)C[C@H]12
[2]
  Activity: 159%
[2]; read-out: EC50
  EC50: 0.9 µM
[18]
  EC50: > 1 µM
[19]
  IC50: > 8.7 µM
[6]
  Activity: 268%
[6]; read-out: EC50
  EC50: 1.12 µM
[20]
  Ki: 1.44 µM
